Screening data (PubChem BioAssay)
Wnt bcat act: activators of Wnt/beta-catenin signaling; activation, % at 9.35 µM; Wnt/beta-catenin reporter cell assay, activator, plate reader; hit rate 1.2% among 300,000; in the data active means activation above about 30%, passing the limit was not always enough; inconclusive means no clear call, values can overlap the other calls;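 further: 0% = neutral control wells and 100% = positive control wells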
Cneo AK release: causes C. neoformans cell lysis. AID 651654. lysis activity, % at 15 µM. hit rate 0.2% among 360,000. adenylate kinase release luminescence, 4 h; normalised: neutral wells 0, clomiphene wells 100;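 active means mean lysis activity across replicates of at least 80%, whatever share of replicates individually reach that level; inactive means mean lysis activity below 80%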
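Assay system: log-phase C. neoformans yeast / Quantity: yeast cell density of 5 × 10^6 cells/mL / Medium: fresh YPD growth medium / Compound: single dose / Timing: static 4 h at 37 °C with compound, 1 h detection / Measured by: adenylate kinase release luminescence / Read-out: lysis from increased AK signal / Benchmarks: Clomiphene as positive lysis control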
PGC1a acetyl inh: lowers PGC1a acetylation signal in U2OS cells | AlphaScreen anti-acetyl-lysine; with virally co-expressed GCN5 acetyltransferase | inhibition, % at 15.6 µM | hit rate 0.17% among 350,000;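 active means every replicate shows inhibition of at least 40%; inconclusive means mean inhibition at least 40% but some replicate below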;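 further: 0% = neutral control wells and 100% = positive control wells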
MITF act: MITF TRPM1 promoter activation in melanoma cells; SK-MEL-5 TRPM1-promoter luciferase, 24 h; % of positive control, neutral wells = 0; hit rate 0.75% among 300,000; AID 588334; activation, % at 12.5 µM;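 active means mean activation of at least 80% with every replicate also reaching 80%; inconclusive means mean reaches 80% but some replicate falls short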;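 further: 0% = neutral control wells and 100% = parthenolide positive control wells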
* hit, by the source's call; ? = inconclusive; . = not tested or not shown. Sampled rows, rich in hits. Any-hit rate of the full collection: about 1.5%.

SMILES | Wnt bcat act | Cneo AK release | PGC1a acetyl inh | MITF act
C[C@H]1CN([C@@H](C)CO)C(=O)c2cc(-c3ccc(F)cc3)cnc2O[C@H]1CN(C)Cc1cncnc1 | . | -2 | 5 | .
CCN(CC(=O)Nc1ccc2c(c1)OCCO2)C(=O)COc1cc(C)ccc1Cl | 3 | -1 | . | -9
O=C(Nc1nc2ccccc2[nH]1)C1CCCC1 | 15 | 5 | 3 | 58
N/C(=N\OC(=O)c1cc(Cl)ccc1Cl)c1cccnc1 | . | 2 | -13 | .
COc1ccc(C2NC(=S)NC3=C2CCCC3=C2SCCS2)cc1 (configuration not stated) | ? | 4 | 45* | -84
CC=Cc1ccc2n(c1=O)C[C@@H]1[C@@H](CO)[C@H](C(=O)N3CCc4ccccc4C3)N(C(=O)C3CC3)[C@H]21 (mixture of isomers) | . | 97* | . | .
C[C@@H]1CN([C@H](C)CO)C(=O)c2cc(NC(=O)Nc3ccc4c(c3)OCO4)ccc2O[C@@H](C)CCCCO[C@@H]1CN(C)C(=O)NC1CCCCC1 | . | -2 | 9 | .
c1cncc(CNc2cccc(-c3nc4ccccc4[nH]3)c2)c1 | 50* | -7 | -9 | 58
N#C[C@H]1[C@@H](c2ccccc2C2=CCCCC2)[C@@H](CO)N1C(=O)c1cccc(F)c1 | . | . | -20 | .
CC(C)(C)S(=O)(=O)c1cnc2c(-c3ccc(Cl)cc3)cnn2c1N | 2 | 0 | -10 | 8
Cc1ccc(-c2nnc(-c3cccc4ccccc34)o2)cc1 | 1 | -2 | 0 | 36
CCCNC(=O)N1C[C@H](O)COC[C@H]2O[C@H](CC(=O)N3CCN(C)CC3)CC[C@@H]21 | . | 118* | 3 | .
CN1C[C@H](O)COC[C@@H]2O[C@H](CC(=O)NC3CCC3)CC[C@H]21 | . | 1 | 7 | .
O=c1[nH]c(-c2ccco2)nc2sc3c(c12)CCCC3 | 39* | . | . | 64
CC=Cc1ccc2n(c1=O)C[C@H]1[C@H](CO)[C@@H](C(=O)NC3CCC3)N(S(C)(=O)=O)[C@@H]21 (mixture of isomers) | . | 1 | 4 | .
COCC(=O)N1C[C@H](C)[C@@H](OC)CN(C)C(=O)c2ccc(NC(=O)c3ccc(F)cc3)cc2OC[C@H]1C | . | 0 | -4 | .
COc1ccc(S(=O)(=O)Nc2ccc3c(c2)C(=O)N([C@@H](C)CO)C[C@H](C)[C@H](CN(C)S(C)(=O)=O)O3)cc1 | . | 2 | 0 | .
O=C(Nc1cccc(F)c1)N[C@H]1CC[C@@H](CCNS(=O)(=O)c2cccc(Cl)c2)O[C@H]1CO | . | 3 | 2 | .
COc1ccccc1CCC(=O)Nc1nc2ccccc2[nH]1 | 31* | 3 | 9 | 80
C[C@H](CO)N1C[C@H](C)[C@@H](CN(C)C(=O)Nc2ccccc2)Oc2ccc(NS(=O)(=O)c3cn(C)cn3)cc2CC1=O | . | -2 | -5 | .
Cc1ccnc(NC(=O)Nc2ccc(F)cc2)c1 | . | -18 | 1 | 42
O=C(C[C@@H]1CC[C@H]2[C@@H](COC[C@@H](O)CN2C(=O)Nc2ccc(Cl)cc2)O1)NCCc1ccncc1 | . | 100* | 3 | .
N/C(=N\OC(=O)Cc1ccc(Cl)cc1)c1ccccn1 | . | -1 | 2 | 78
Cn1c(O)c(C=Nc2ccc(Br)cc2)sc1=O | 60* | . | -2 | 68
O=C(c1ccccc1)c1ccc2nc(-c3ccco3)c(-c3ccco3)nc2c1 | 36* | -7 | -4 | 64
SMILES | Wnt bcat act | Cneo AK release | PGC1a acetyl inh | MITF act
C[C@@H]1CN([C@H](C)CO)C(=O)Cc2cc(NS(=O)(=O)c3cccs3)ccc2O[C@@H]1CN(C)C | . | -2 | -1 | .
COc1ccc2c(c1OC)C(=O)N(c1ccc(C)cc1)C2 | 44* | . | 9 | .
C[C@@H]1CCCCO[C@@H](CN(C)S(=O)(=O)c2cccs2)[C@H](C)CN([C@@H](C)CO)C(=O)c2cc(NC(=O)CCC(F)(F)F)ccc2O1 | . | 98* | 6 | .
CN(C)C(=O)c1ccc(-c2ccc([C@H]3[C@@H](CO)N4CCCCN(CCC(F)(F)F)C[C@@H]34)cc2)cc1 | . | 2 | -4 | .
COC(=O)c1cn(CCCNC(=O)Nc2ccccc2)nn1 | . | -6 | 15 | .
O=C(Nc1ccc2c(c1)CCC2)c1cccs1 | 55* | -3 | -11 | 66
Cc1cc(C)cc(NC(=S)Nc2cccc3cnccc23)c1 | 0 | . | -4 | -5
CC(C)NC(=O)Nc1ccc2c(c1)C(=O)N([C@@H](C)CO)C[C@H](C)[C@H](CN(C)Cc1ccc3c(c1)OCO3)OCCCC[C@@H](C)O2 | . | 3 | -5 | .
O=C(C1CCOCC1)N1C[C@@H]2[C@H](c3ccccc31)[C@@H](CO)N2Cc1ccccc1Cl | . | 2 | -4 | .
CO[C@H]1CN(C)C(=O)c2ccc(NC(=O)c3cnccn3)cc2OC[C@@H](C)N(CCc2ccccc2)C[C@@H]1C | . | -1 | -3 | .
CN1CCN(C(=O)c2cc(-c3cccc(Cl)c3)on2)CC1 | . | 1 | -1 | 19
C[C@@H]1CN([C@@H](C)CO)S(=O)(=O)c2ccc(C#Cc3ccccc3)cc2O[C@H]1CN(C)S(C)(=O)=O | . | -2 | 7 | .
Clc1ccc(-c2nnc(-c3cccc4ccccc34)o2)cc1 | 39* | -1 | . | 26
COc1cc(-c2noc(-c3cccs3)n2)cc(OC)c1OC | 7 | 13 | -10 | 24
CC1CCCC(C)N1C(=O)c1cc(-c2ccc3c(c2)OCO3)on1 (configuration not stated) | 1 | -1 | 1 | 95*
C[C@H](O)C#Cc1cnc2c(c1)C(=O)N([C@H](C)CO)C[C@H](C)[C@@H](CN(C)Cc1ccccn1)O2 | . | -2 | -10 | .
C[C@H]1CN([C@@H](C)CO)S(=O)(=O)c2ccc(C#Cc3ccccc3)cc2O[C@H]1CN(C)CC1CC1 | . | -7 | -17 | .
CCOc1cc(/C=N/NC(=O)c2ccccn2)ccc1OC(=O)c1cccs1 | 7 | 4 | -6 | 15
Cc1ccc(C(=O)NC2CCC(C)CC2)s1 (configuration not stated) | 62* | . | . | 50
Cn1c2ccccc2c(=O)c2c(=O)n(-c3ccc(F)cc3)c(-c3cccs3)nc21 | 51* | . | 20 | 12
Cc1ccc(NC(=O)c2cnn(-c3ccccc3)c2C)c(C)c1 | 45* | -2 | . | 68
O=C1OC(c2ccccc2)=C/C1=C/N1CCCCC1 | 2 | -1 | 4 | 105*
OC[C@H]1[C@H](c2ccc(C#CC3(O)CCCC3)cc2)[C@@H]2CN(Cc3cccnc3)CCCCN12 | . | -2 | -1 | .
C[C@@H]1CN([C@@H](C)CO)C(=O)c2cc(C#CC(C)(C)O)cnc2O[C@@H]1CN(C)Cc1cccc(F)c1 | . | . | -5 | .
CCCC#Cc1cnc2c(c1)C(=O)N([C@H](C)CO)C[C@H](C)[C@@H](CN(C)Cc1ccc3c(c1)OCO3)O2 | . | 3 | -6 | .
SMILES | Wnt bcat act | Cneo AK release | PGC1a acetyl inh | MITF act
C[C@@H]1CN([C@H](C)CO)C(=O)c2c(c3ccccc3n2C)-c2ccccc2CO[C@H]1CN(C)C(=O)c1ccccc1 | . | 1 | -6 | .
O=C(C[C@H]1CC[C@@H]2[C@H](COC[C@@H](O)CN2Cc2cccc(-c3ccncc3)c2)O1)N1CCCCC1 | . | 1 | -10 | .
CCOc1cccc(C2C(C(=O)c3ccc(C)o3)=C(O)C(=O)N2c2nnc(C)s2)c1 (configuration not stated) | 1 | -1 | -9 | 21
O=c1c(-c2ccc(O)cc2)coc2cc(O)cc(O)c12 | 44* | -9 | 3 | 100*
CC(c1ccco1)N(C(=O)COc1ccc(Cl)cc1Cl)c1ccccn1 (configuration not stated) | 18 | -6 | -19 | 105*
O=C(/C=C/Nc1ccccc1F)c1ccc(Br)cc1 | 46* | . | . | 32
O=C(NCCc1cccc(Cl)c1)c1ccc2c(c1)OCO2 | 45* | -3 | . | 27
Cc1cc(CN(C)C(=O)c2ccc3nc(Cc4ccccc4F)oc3c2)on1 | 18 | 0 | -4 | 98*
C[C@@H]1CCCCO[C@@H](CN(C)Cc2ccc(C(=O)O)cc2)[C@H](C)CN([C@@H](C)CO)C(=O)c2cc(NC(=O)CCC(F)(F)F)ccc2O1 | . | -1 | 9 | .
